The source of these data is ChEMBL document CHEMBL4431335, “Synthesis and trypanocidal activity of novel benzimidazole derivatives” (Bioorg Med Chem Lett, 2016).

A word on the inhibition: it is how much of the control response was suppressed. In general, IC50 refers to the midpoint of a concentration-inhibition curve. The CC50 is the concentration giving 50% cytotoxicity.

Data set [1] addresses Triosephosphate isomerase, glycosomal (Trypanosoma cruzi) (UniProt P52270). As to the kind of experiment: Inhibition of recombinant Trypanosoma cruzi triosephosphate isomerase assessed as reduction of DHAP at 200 uM after 2 hrs by measuring NADH consumption by alpha-glycerolphosphate dehydrogenase coupled assay. The method, boiled down:
(§1)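 Recombinant TIM (T. cruzi or human) at 5 µg/mL was preincubated with compound at 36 °C in 100 mM triethanolamine, 10 mM EDTA, pH 7.4, with compound dissolved in 10% DMSO. After 2 h, 1 µL was transferred into 1 mL of activity mix. Activity was measured as NADH consumed by α-glycerolphosphate dehydrogenase reducing DHAP. Controls were enzyme alone, substrate alone, and enzyme plus DMSO.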

Data set [2] addresses Triosephosphate isomerase, glycosomal (Trypanosoma cruzi, UniProt P52270). As to the kind of experiment: Inhibition of recombinant Trypanosoma cruzi triosephosphate isomerase assessed as reduction of DHAP after 2 hrs by measuring NADH consumption by alpha-glycerolphosphate dehydrogenase coupled assay. Put shortly:
as §1

Data set [3] addresses Triosephosphate isomerase (Homo sapiens) (UniProt P60174). As to the kind of experiment: Inhibition of recombinant human triosephosphate isomerase assessed as reduction of DHAP at 200 uM after 2 hrs by measuring NADH consumption by alpha-glycerolphosphate dehydrogenase coupled assay. Put shortly:
as §1

For data set [4], the system named is Trypanosoma cruzi. As to the kind of experiment: Antitrypanosomal activity against epimastigote forms of Trypanosoma cruzi NINOA isolated from chagas disease patient after 24 hrs by resazurin dye based spectrophotometric analysis. Format: functional, organism-based. Put shortly: (§2)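 Epimastigotes at 1 × 10⁵/ml were exposed to compound for 24 h at 28 °C. Compounds were taken from 10 mg/mL DMSO stocks and diluted in sterile water, with final DMSO at most 1%. Concentrations were […], with DMSO-treated parasite controls. Viability was read by resazurin fluorescence (535/590 nm). Runs were in duplicate and IC50 was derived.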

The subject of data set [5] is Trypanosoma cruzi. Description: Antitrypanosomal activity against epimastigote forms of Trypanosoma cruzi INC-5 isolated from chagas disease patient after 24 hrs by resazurin dye based spectrophotometric analysis. It counts as functional, organism-based. To be noted: INC-5, 24 h. The method, boiled down: as §2
Data set [6] is described as follows: Cytotoxicity against mouse J774 cells assessed as decrease in cell viability after 24 hrs by resazurin assay. Format: cell-based. The method, boiled down: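 Mouse J774 macrophages were grown in DMEM with 10% FBS and treated with a range of compound concentrations for 24 h at 37 °C, 5% CO₂, with final DMSO below 1%. Untreated cells served as controls. Resazurin was added for 3 h and fluorescence was read (535/590 nm). Cytotoxicity was scored as % metabolic reduction versus untreated cells, and CC50 was derived.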
A general note: Resazurin is reduced to fluorescent resorufin, in cell work by metabolically active cells.

Data set [7] addresses Triosephosphate isomerase, glycosomal (Trypanosoma cruzi) (UniProt P52270). Description: Inhibition of recombinant Trypanosoma cruzi triosephosphate isomerase assessed as reduction of DHAP at 100 uM after 2 hrs by measuring NADH consumption by alpha-glycerolphosphate dehydrogenase coupled assay. The method, boiled down:
as §1

Data set [8] can be described thus: Solubility of the compound in DMSO at 200 uM. Format: physicochemical.
In data set [9] the target is Triosephosphate isomerase (Homo sapiens) (UniProt P60174). Description: Inhibition of recombinant human triosephosphate isomerase assessed as reduction of DHAP at 100 uM after 2 hrs by measuring NADH consumption by alpha-glycerolphosphate dehydrogenase coupled assay. Put shortly:
as §1

Chain of Triosephosphate isomerase, glycosomal (Trypanosoma cruzi) (P52270 whole entry): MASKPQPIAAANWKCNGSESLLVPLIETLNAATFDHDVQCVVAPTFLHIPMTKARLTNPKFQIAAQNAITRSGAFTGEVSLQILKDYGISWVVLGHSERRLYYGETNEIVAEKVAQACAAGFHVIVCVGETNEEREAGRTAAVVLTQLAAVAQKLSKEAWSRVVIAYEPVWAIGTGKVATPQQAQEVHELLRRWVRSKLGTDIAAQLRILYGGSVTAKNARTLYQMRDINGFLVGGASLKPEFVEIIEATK
Chain of Triosephosphate isomerase, glycosomal (P52270 whole entry): as above
Chain of Triosephosphate isomerase (Homo sapiens) (P60174 whole entry): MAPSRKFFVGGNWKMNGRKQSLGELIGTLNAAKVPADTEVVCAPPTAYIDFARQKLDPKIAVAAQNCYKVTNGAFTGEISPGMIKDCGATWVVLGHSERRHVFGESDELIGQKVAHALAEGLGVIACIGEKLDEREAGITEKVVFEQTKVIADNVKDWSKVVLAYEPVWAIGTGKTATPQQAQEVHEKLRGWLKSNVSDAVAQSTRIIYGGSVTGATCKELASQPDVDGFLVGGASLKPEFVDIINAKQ

On to `O=C(CSc1nc2cc(Oc3cccc4ccccc34)c(Cl)cc2[nH]1)Nc1ncc([N+](=O)[O-])s1`, for which, in data set [1], the inhibition was determined as 48%.
`COC(=O)c1cc2nc(SCC(=O)Nc3nccs3)[nH]c2cc1Cl`: the inhibition in [1] turned out to be 59%; in [3] it was 0%. Further, the IC50 came to 223 µM in data set [2], 120 µM in the data set with Trypanosoma cruzi [4] and 48.9 µM with Trypanosoma cruzi [5]. Besides, in [6], the CC50 at 24 h came to 104 µM.
Regarding `COC(=O)c1cc2nc(SCC(=O)Nc3ccncc3)[nH]c2cc1Cl`, in data set [1], the inhibition is 33%.
For the compound `COC(=O)c1cc2nc(SCC(=O)Nc3ncc([N+](=O)[O-])s3)[nH]c2cc1Cl`, the inhibition in data set [1] was 69%; in data set [3], 15%. The concentration for half-maximal inhibition (IC50) in data set [2] was found to be 77 µM; with Trypanosoma cruzi [4] it was 95.4 µM; in the data set with Trypanosoma cruzi [5], 42.5 µM. Moreover, in [6], the CC50 at 24 h came to 84.9 µM.
On to `COC(=O)c1cc2nc(SCC(=O)Nc3ccc([N+](=O)[O-])cn3)[nH]c2cc1Cl`, for which the inhibition in data set [7] worked out at 0%. Also, the solubility entry in data set [8] is reported as “Insoluble”.
For `COC(=O)c1cc2nc(SCC(=O)Nc3ccc(Cl)cc3)[nH]c2cc1Cl`, the inhibition in data set [7] was 65%; in data set [9], 0%. In addition, the solubility entry in data set [8] is “Insoluble”. In addition, the IC50 in the data set with Trypanosoma cruzi [4] is 57 µM; in the data set with Trypanosoma cruzi [5], 186 µM. The CC50 at 24 h in [6] is 90.4 µM.
For the compound `COC(=O)c1ccc2nc(SCC(=O)Nc3ncc([N+](=O)[O-])s3)[nH]c2c1`, the inhibition in data set [1] worked out at 52%.
As for `COC(=O)c1cc2nc(SCC(=O)Nc3ccc(OC)cn3)[nH]c2cc1Cl`, the inhibition in data set [7] was determined as 4%. For the same compound, the solubility entry in data set [8] was “Insoluble”.
With `COC(=O)c1cc2nc(SCC(=O)Nc3ccccc3)[nH]c2cc1Cl`, in [1], the inhibition worked out at 33%.
For the compound `COC(=O)c1cc2nc(SCC(=O)Nc3ncccn3)[nH]c2cc1Cl`, the inhibition in data set [1] turned out to be 0%.
On the same count and under the same terms, in the case of `COC(=O)c1cc2nc(SCC(=O)Nc3ccccn3)[nH]c2cc1Cl` it was 10%.
For `COC(=O)c1cc2nc(SCC(=O)Nc3cccc(Cl)n3)[nH]c2cc1Cl`, the inhibition in data set [7] was 21%. The solubility entry in data set [8] is “Insoluble”.
On to `COC(=O)c1cc2nc(SCC(=O)Nc3cccc(C)n3)[nH]c2cc1Cl`, for which the inhibition in data set [7] came to 0%. Further, the solubility result in data set [8] is reported as “Insoluble”.
As to `COC(=O)c1cc2nc(SCC(=O)Nc3cccc(C(N)=O)n3)[nH]c2cc1Cl`, the inhibition in data set [7] was determined as 0%. Besides, the solubility result in data set [8] is listed as “Insoluble”.
On to `COC(=O)c1cc2nc(SCC(=O)Nc3cnccn3)[nH]c2cc1Cl`, for which the inhibition is 68% in data set [1] and 6% in [3]. The figures for the IC50 (in data set [2]; in the data set with Trypanosoma cruzi [4]; in the data set on Trypanosoma cruzi [5]) were 82 µM, 98.8 µM and 28.7 µM, respectively. For the same compound, in data set [6], the cytotoxic concentration (CC50) at 24 h was determined as 135 µM.
On to `COC(=O)c1cc2nc(SCC(=O)Nc3ccc(Cl)cn3)[nH]c2cc1Cl`, for which the inhibition worked out at 41% in data set [7] and 0% in [9]. The solubility result in [8] is reported as “Insoluble”. Further, the figures for the IC50 in the data set with Trypanosoma cruzi [4] and in the data set with Trypanosoma cruzi [5] were 124 µM and 95 µM, respectively. Besides, the CC50 at 24 h in data set [6] turned out to be 82.7 µM.
On to `CC1CS(=O)(=O)CCN1/N=C/c1ccc([N+](=O)[O-])o1` (centres undefined) [NIFURTIMOX], for which the IC50 in the data set with Trypanosoma cruzi [4] was found to be 89.8 µM; in the data set with Trypanosoma cruzi [5] it was 50.8 µM. The CC50 at 24 h in data set [6] was found to be 132 µM.
